From ChEMBL document CHEMBL2311431, “Synthesis and biological evaluation of some 5-arylidene-2-(1,3-thiazol-2-ylimino)-1,3-thiazolidin-4-ones as dual anti-inflammatory/antimicrobial agents” (Bioorg Med Chem, 2013)
Values after ≈ are worked out from the molar mass of the structure shown.

Columns and labels:
Aspergillus flavus [1] = experiment: Fungicidal activity against Aspergillus flavus ATCC 9643 after 72 hrs by serial subcultivation method; format: functional; conditions: ATCC 9643, 72 h
Trichoderma viride [2] = experiment: Antifungal activity against Trichoderma viride IAM 5061 after 72 hrs by serial dilution technique; format: functional; conditions: IAM 5061, 72 h
Method in brief: (§1)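 Serial dilution in malt broth; compounds from 1 mg/ml stocks in 5% DMSO; 72 h at 28 °C. MIC is the lowest concentration with no visible growth under a binocular microscope. Run in duplicate, repeated three times.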

Micrococcus flavus [3] = experiment: Bactericidal activity against Micrococcus flavus ATCC 10240 after 72 hrs by serial subcultivation method; format: functional; conditions: ATCC 10240, 72 h
Talaromyces funiculosus [4] = experiment: Antifungal activity against Penicillium funiculosum ATCC 36839 after 72 hrs by serial dilution technique; format: functional; conditions: ATCC 36839, 72 h; method in brief: as §1
Aspergillus fumigatus [5] = experiment: Fungicidal activity against Aspergillus fumigatus after 72 hrs by serial subcultivation method; format: functional
Pseudomonas aeruginosa [6] = experiment: Antibacterial activity against Pseudomonas aeruginosa ATCC 27853 after 24 hr by microdilution test; format: functional; conditions: ATCC 27853, 24 h
Method in brief: (§2)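 Broth microdilution in LB medium, about 1.0×10^4 cfu per well; compounds from 1 mg/ml stocks in 5% DMSO. Incubated 24 h. MIC is the lowest concentration with no visible growth under a binocular microscope. Run in duplicate, repeated three times.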

Aspergillus flavus [7] = experiment: Antifungal activity against Aspergillus flavus ATCC 9643 after 72 hrs by serial dilution technique; format: functional; conditions: ATCC 9643, 72 h; method in brief: as §1
Aspergillus niger [8] = experiment: Fungicidal activity against Aspergillus niger ATCC 6275 after 72 hrs by serial subcultivation method; format: functional; conditions: ATCC 6275, 72 h
Staphylococcus aureus [9] = experiment: Bactericidal activity against Staphylococcus aureus ATCC 6538 after 72 hrs by serial subcultivation method; format: functional; conditions: ATCC 6538, 72 h
Bacillus cereus [10] = experiment: Bactericidal activity against Bacillus cereus clinical isolate after 72 hrs by serial subcultivation method; format: functional
Micrococcus flavus [11] = experiment: Antibacterial activity against Micrococcus flavus ATCC 10240 after 24 hr by microdilution test; format: functional; conditions: ATCC 10240, 24 h; method in brief: as §2
Penicillium ochrochloron [12] = experiment: Antifungal activity against Penicillium ochrochloron ATCC 9112 after 72 hrs by serial dilution technique; format: functional; conditions: ATCC 9112, 72 h; method in brief: as §1
Talaromyces funiculosus [13] = experiment: Fungicidal activity against Penicillium funiculosum ATCC 36839 after 72 hrs by serial subcultivation method; format: functional; conditions: ATCC 36839, 72 h
Mus musculus [14] = experiment: Antiinflammatory activity in AKR mouse assessed as inhibition of carrageenan-induced paw edema at 0.01 mmol/kg, ip measured after 3.5 hrs of carrageenan-challenge; format: functional
Method in brief: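 AKR mice of both sexes (pregnant females excluded), 6-10 per group, fasted during the experiment. Edema induced by intradermal 0.05 mL of 2% carrageenin into the right hind paw. Compound given at 0.01 mmol/kg ip, suspended in water with Tween-80, at the same time as carrageenin.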

Penicillium ochrochloron [15] = experiment: Fungicidal activity against Penicillium ochrochloron ATCC 9112 after 72 hrs by serial subcultivation method; format: functional; conditions: ATCC 9112, 72 h
Pseudomonas aeruginosa [16] = experiment: Bactericidal activity against Pseudomonas aeruginosa ATCC 27853 after 72 hrs by serial subcultivation method; format: functional; conditions: ATCC 27853, 72 h
Aspergillus fumigatus [17] = experiment: Antifungal activity against Aspergillus fumigatus after 72 hrs by serial dilution technique; format: functional; method in brief: as §1
Mus musculus [18] = experiment: Acute toxicity in AKR mouse up to 0.5 mmol/kg, ip; format: organism-based; conditions: in vivo
Trichoderma viride [19] = experiment: Fungicidal activity against Trichoderma viride IAM 5061 after 72 hrs by serial subcultivation method; format: functional; conditions: IAM 5061, 72 h
Staphylococcus aureus [20] = experiment: Antibacterial activity against Staphylococcus aureus ATCC 6538 after 24 hr by microdilution test; format: functional; conditions: ATCC 6538, 24 h; method in brief: as §2
Aspergillus niger [21] = experiment: Antifungal activity against Aspergillus niger ATCC 6275 after 72 hrs by serial dilution technique; format: functional; conditions: ATCC 6275, 72 h; method in brief: as §1
Listeria monocytogenes [22] = experiment: Bactericidal activity against Listeria monocytogenes NCTC 7973 after 72 hrs by serial subcultivation method; format: functional; conditions: NCTC 7973, 72 h
Escherichia coli [23] = experiment: Antibacterial activity against Escherichia coli ATCC 35210 after 24 hr by microdilution test; format: functional; conditions: ATCC 35210, 24 h; method in brief: as §2
Escherichia coli [24] = experiment: Bactericidal activity against Escherichia coli ATCC 35210 after 72 hrs by serial subcultivation method; format: functional; conditions: ATCC 35210, 72 h
[25] = biological target: T1, Prostaglandin G/H synthase 1 (Ovis aries, UniProt P05979); experiment: (§3) Inhibition of ovine COX1 assessed as inhibition of PGF2a production by enzyme immunoassay
T1 sequence (P05979 whole entry): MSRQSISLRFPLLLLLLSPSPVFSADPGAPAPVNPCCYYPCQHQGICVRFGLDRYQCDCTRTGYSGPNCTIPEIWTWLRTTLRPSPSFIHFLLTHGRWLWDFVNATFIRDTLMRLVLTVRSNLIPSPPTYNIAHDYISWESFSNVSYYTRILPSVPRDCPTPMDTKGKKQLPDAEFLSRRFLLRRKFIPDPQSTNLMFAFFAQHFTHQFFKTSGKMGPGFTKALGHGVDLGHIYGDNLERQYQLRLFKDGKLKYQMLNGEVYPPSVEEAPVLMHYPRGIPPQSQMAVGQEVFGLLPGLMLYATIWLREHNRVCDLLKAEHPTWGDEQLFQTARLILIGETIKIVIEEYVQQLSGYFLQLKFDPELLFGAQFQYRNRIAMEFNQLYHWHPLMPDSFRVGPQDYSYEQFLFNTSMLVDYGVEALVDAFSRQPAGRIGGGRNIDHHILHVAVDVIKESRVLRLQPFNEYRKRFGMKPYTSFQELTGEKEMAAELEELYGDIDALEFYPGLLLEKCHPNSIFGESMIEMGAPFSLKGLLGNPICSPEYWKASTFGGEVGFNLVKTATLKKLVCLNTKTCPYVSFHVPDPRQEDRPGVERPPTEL
Method in brief: (§4)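 Ovine COX-1 from a commercial screening kit, tested with 0.1 µM arachidonic acid, which is below the saturating level. COX-derived PGH2 is reduced by SnCl2 to PGF2a, quantified by enzyme immunoassay with a broad prostaglandin antibody. At least triplicate.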

[26] = biological target: T2, Prostaglandin G/H synthase 1 (Ovis aries) (UniProt P05979); experiment: as §3; parameters: concentration or dose not given beside the values; conditions: concentration not given here; method in brief: as §4
T2 sequence (whole entry): T1 sequence (P05979 whole entry)

Glycine max = experiment: (§5) Inhibition of soybean lipoxygenase assessed as inhibition of sodium linolate conversion to 13-hydroperoxylinoleic acid after 4 mins by spectrophotometry
[27] = as §5; parameters: species or system Glycine max; conditions: read-out: IC50
Bacillus cereus [28] = experiment: Antibacterial activity against Bacillus cereus clinical isolate after 24 hr by microdilution test; format: functional; method in brief: as §2
Listeria monocytogenes [29] = experiment: Antibacterial activity against Listeria monocytogenes NCTC 7973 after 24 hr by microdilution test; format: functional; conditions: NCTC 7973, 24 h; method in brief: as §2

Compound | MFC (Aspergillus flavus [1]) [µM] | MIC (Trichoderma viride [2]) [µM] | MBC (Micrococcus flavus [3]) [µM] | MIC (Talaromyces funiculosus [4]) [µM] | MFC (Aspergillus fumigatus [5]) [µM] | MIC (Pseudomonas aeruginosa [6]) [µM] | MIC (Aspergillus flavus [7]) [µM] | MFC (Aspergillus niger [8]) [µM] | MBC (Staphylococcus aureus [9]) [µM] | MBC (Bacillus cereus [10]) [µM] | MIC (Micrococcus flavus [11]) [µM] | MIC (Penicillium ochrochloron [12]) [µM] | MFC (Talaromyces funiculosus [13]) [µM] | inhibition in vivo at 10 µmol/kg (Mus musculus [14]) [%] | MFC (Penicillium ochrochloron [15]) [µM] | Activity (Mus musculus [18]) | IC50 [25] [µM] | inhibition [26] [%] | inhibition (Glycine max) [%] | IC50 [27] [µM] | further results
O=C1N/C(=N\c2nccs2)S/C1=C\c1c(Cl)cccc1Cl | 70.2 (≈ 25 µg/mL) | 21.1 (≈ 7.52 µg/mL) | 84.2 (≈ 30 µg/mL) | 28.1 (≈ 10 µg/mL) | 70.2 (≈ 25 µg/mL) | 21.1 (≈ 7.52 µg/mL) | 56.2 (≈ 20 µg/mL) | 70.2 (≈ 25 µg/mL) | 56.2 (≈ 20 µg/mL) | 28.1 (≈ 10 µg/mL) | 56.2 (≈ 20 µg/mL) | 28.1 (≈ 10 µg/mL) | 70.2 (≈ 25 µg/mL) | 58.5 | 56.2 (≈ 20 µg/mL) | Non-toxic | 78 | 100 | 43 | 137 | MBC (Pseudomonas aeruginosa [16]): 28.1 µM (≈ 10 µg/mL); MIC (Aspergillus fumigatus [17]): 56.2 µM (≈ 20 µg/mL); MFC (Trichoderma viride [19]): 28.1 µM (≈ 10 µg/mL); MIC (Staphylococcus aureus [20]): 28.1 µM (≈ 10 µg/mL); MIC (Aspergillus niger [21]): 56.2 µM (≈ 20 µg/mL); MBC (Listeria monocytogenes [22]): 84.2 µM (≈ 30 µg/mL); MIC (Escherichia coli [23]): 28.1 µM (≈ 10 µg/mL); MBC (Escherichia coli [24]): 56.2 µM (≈ 20 µg/mL); MIC (Bacillus cereus [28]): 21.1 µM (≈ 7.52 µg/mL); MIC (Listeria monocytogenes [29]): 56.2 µM (≈ 20 µg/mL)
O=C1N/C(=N\c2nccs2)S/C1=C\c1cccc(O)c1 |  |  |  |  |  |  |  |  |  |  |  |  |  | 33.7 |  | Non-toxic | 16 | 98 | 35 | > 150 | 
O=C1N/C(=N\c2nccs2)S/C1=C\c1ccc(Cl)cc1Cl | 56.2 (≈ 20 µg/mL) | 28.1 (≈ 10 µg/mL) | 98.2 (≈ 35 µg/mL) | 28.1 (≈ 10 µg/mL) | 56.2 (≈ 20 µg/mL) | 28.1 (≈ 10 µg/mL) | 42.1 (≈ 15 µg/mL) | 56.2 (≈ 20 µg/mL) | 70.2 (≈ 25 µg/mL) | 56.2 (≈ 20 µg/mL) | 84.2 (≈ 30 µg/mL) | 42.1 (≈ 15 µg/mL) | 56.2 (≈ 20 µg/mL) | 9.9 | 56.2 (≈ 20 µg/mL) | Non-toxic | 32 | 98 | 54 | 122 | MBC (Pseudomonas aeruginosa [16]): 70.2 µM (≈ 25 µg/mL); MIC (Aspergillus fumigatus [17]): 42.1 µM (≈ 15 µg/mL); MFC (Trichoderma viride [19]): 42.1 µM (≈ 15 µg/mL); MIC (Staphylococcus aureus [20]): 56.2 µM (≈ 20 µg/mL); MIC (Aspergillus niger [21]): 42.1 µM (≈ 15 µg/mL); MBC (Listeria monocytogenes [22]): 84.2 µM (≈ 30 µg/mL); MIC (Escherichia coli [23]): 21.1 µM (≈ 7.52 µg/mL); MBC (Escherichia coli [24]): 56.2 µM (≈ 20 µg/mL); MIC (Bacillus cereus [28]): 28.1 µM (≈ 10 µg/mL); MIC (Listeria monocytogenes [29]): 70.2 µM (≈ 25 µg/mL)
